Drawing on ChEMBL document CHEMBL3232876, “Novel R-(+)-limonene-based thiosemicarbazones and their antitumor activity against human tumor cell lines” (Eur J Med Chem, 2014), this text covers GI50 and TGI for 8 compounds.

A short description of data set [1]: (§1) Growth inhibition of African green monkey Vero cells after 48 hrs by sulforhodamine B assay. The following applies: chlorocebus sabaeus, Vero cells. It is filed as cell-based. Put shortly:
(§2)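 Tumour lines from NCI and Vero from the Rio de Janeiro Cell Bank, grown in RPMI 1640 with 5% fetal bovine serum, with penicillin:streptomycin added to experimental cultures. Each compound was tested at four 10-fold dilutions; sulforhodamine B staining at time zero and 48 h. Proliferation was calculated against T0 and drug-free controls, and GI50 came from sigmoidal regression of the concentration-response curves. Representative experiment in triplicate.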
(In general: Sulforhodamine B stains cellular protein and so reports cell mass.)

The test system of another data set is Vero. The description is as §1. It is filed as cell-based. The following applies: chlorocebus sabaeus, vero, 48 h. The gist of the method:
as §2

Another data set has as its system U-251. Nature of the data set: Growth inhibition of human U251 cells after 48 hrs by sulforhodamine B assay. Format: functional. The following applies: U-251, 48 h. Put shortly:
as §2

In another data set the test system is 786-0. Nature of the data set: Growth inhibition of human 786-0 cells after 48 hrs by sulforhodamine B assay. The conditions noted are these: 786-0, 48 h. It is filed as functional. The gist of the method:
as §2

Data set [2] is described as follows: Growth inhibition of human OVCAR3 cells after 48 hrs by sulforhodamine B assay. It is filed as functional. The following applies: OVCAR-3, 48 h. Put shortly:
as §2

The test system of a further data set is PC-3. Nature of the data set: Growth inhibition of human PC3 cells after 48 hrs by sulforhodamine B assay. Format: functional. The conditions noted are these: PC-3, 48 h. Put shortly:
as §2

Another data set has as its system NCI-H460. Nature of the data set: Growth inhibition of human NCI-H460 cells after 48 hrs by sulforhodamine B assay. Format: functional. The following applies: NCI-H460, 48 h. Put shortly: as §2
Data set [3] is described as follows: Growth inhibition of human NCI-ADR-RES cells after 48 hrs by sulforhodamine B assay. Format: functional. Put shortly:
as §2

The subject of a further data set is MCF7. Nature of the data set: Growth inhibition of human MCF7 cells after 48 hrs by sulforhodamine B assay. It is filed as functional. The conditions noted are these: MCF7, 48 h. Put shortly: as §2
The test system of another data set is K562. Put plainly: Growth inhibition of human K562 cells after 48 hrs by sulforhodamine B assay. It is filed as functional. The following applies: K562, 48 h. The gist of the method: as §2
In the next data set the test system is HT-29. Put plainly: Growth inhibition of human HT-29 cells after 48 hrs by sulforhodamine B assay. Format: functional. The following applies: HT-29, 48 h. Put shortly: as §2
Data set [4] is described as follows: Growth inhibition of human UACC62 cells after 48 hrs by sulforhodamine B assay. Format: functional. The following applies: UACC-62, 48 h. The gist of the method:
as §2

Regarding `CC1=CC[C@H](C(C)(C)NC(=S)NN)CC1`, it took 49.5 µM to inhibit growth in data set [1] by half (GI50 at 48 h). For the same compound, the TGI (in general, the concentration giving total growth inhibition) was over 100 µM with Vero; 10.1 µM with U-251; over 100 µM in the data set with 786-0; over 100 µM in [2]; over 100 µM with PC-3; over 100 µM in the data set with NCI-H460. Also, the concentration for total growth inhibition (TGI) in [3] was over 100 µM; in the data set on MCF7, 46.7 µM; in the data set with K562, over 100 µM; with HT-29, over 100 µM. Further, the GI50 – broadly, the concentration at which growth is held to half of that of the control – is 0.2 µM in the data set on U-251; over 100 µM in the data set on 786-0; 41.9 µM in [2]; 44.5 µM with PC-3; 42 µM in the data set on NCI-H460; 39.3 µM in data set [3]. The GI50 is 0.9 µM with MCF7, over 100 µM in the data set on K562 and 60.1 µM in the data set on HT-29.

`CC1=CC[C@H](C(C)(C)NC(=S)N/N=C(\C)c2ccccc2)CC1`: the GI50 at 48 h in [1] is over 100 µM. For the same compound, the concentration for total growth inhibition (TGI) (with Vero; in data set [4]; with U-251; with 786-0; in data set [2]; with PC-3) was over 100 µM each time. Moreover, the TGI (in the data set on NCI-H460; in data set [3]; with MCF7; in the data set on K562; in the data set with HT-29) was over 100 µM each time. Moreover, the 50% growth inhibitory concentration (GI50) (in data set [4]; with U-251; in the data set on 786-0; in [2]; in the data set on PC-3; in the data set on NCI-H460) was over 100 µM throughout. Besides, the 50% growth inhibitory concentration (GI50) is over 100 µM in data set [3], 20.7 µM with MCF7, over 100 µM with K562 and 29.5 µM in the data set with HT-29.

In [1], `CC(=O)O[C@H]1C(=O)[C@@]2(C)[C@H]([C@H](OC(=O)c3ccccc3)[C@]3(O)C[C@H](OC(=O)[C@H](O)[C@@H](NC(=O)c4ccccc4)c4ccccc4)C(C)=C1C3(C)C)[C@]1(OC(C)=O)CO[C@@H]1C[C@@H]2O` [PACLITAXEL] came in with a 50% growth inhibitory concentration (GI50) at 48 h of 0.03 µM. The concentration for 50% growth inhibition (GI50) in data set [4] is 0.01 µM; with U-251 it was 0.003 µM; in the data set with 786-0, 0.02 µM; in [2], 0.2 µM; in the data set with PC-3, under 0.1 µM; in the data set on NCI-H460, 0.1 µM. The concentration for 50% growth inhibition (GI50) in data set [3] is 0.04 µM; in the data set on MCF7 it was 0.005 µM; in the data set with K562 it was 0.1 µM; in the data set with HT-29, 0.001 µM. Moreover, the total growth inhibition concentration (TGI) in data set [4] was 0.5 µM; in the data set on U-251, 0.1 µM; with 786-0, 0.8 µM; in data set [2], under 0.03 µM; in the data set with PC-3, under 0.03 µM; with NCI-H460 it was 0.08 µM. The total growth inhibition concentration (TGI) in data set [3] was 0.4 µM; in the data set on MCF7 it was 0.4 µM; in the data set on K562, 0.1 µM; in the data set on HT-29 it was under 0.03 µM.

`CC1=CC[C@H](C(C)(C)NC(=S)N/N=C/c2ccco2)CC1` returned a GI50 at 48 h in data set [1] of 5.1 µM. The TGI in the data set on Vero worked out at 14.7 µM; in data set [4], 14.1 µM; in the data set on U-251, 81.5 µM; with 786-0, 9.8 µM; in data set [2], 13.8 µM; in the data set on PC-3, 27.2 µM. For the same compound, the TGI in the data set with NCI-H460 was 10.8 µM; in data set [3], 14.1 µM; in the data set on MCF7 it was 53.7 µM; in the data set on K562 it was over 100 µM; with HT-29, 26.9 µM. The concentration for 50% growth inhibition (GI50) in data set [4] worked out at 10.7 µM; in the data set with U-251, 9.7 µM; in the data set with 786-0, 11.7 µM; in data set [2], 10.8 µM; in the data set on PC-3, 13.5 µM; with NCI-H460 it was 13.5 µM. Moreover, the GI50 in [3] amounted to 9.8 µM; in the data set on MCF7, 9.3 µM; with K562, 0.1 µM; in the data set with HT-29, 7.2 µM.

In the case of `CC1=CC[C@H](C(C)(C)NC(=S)N/N=C/c2cccc([N+](=O)[O-])c2)CC1`, the GI50 at 48 h in data set [1] was over 100 µM. Moreover, the TGI in the data set with Vero was over 100 µM; in data set [4], over 100 µM; in the data set with U-251 it was over 100 µM; in the data set on 786-0, over 100 µM; in data set [2], over 100 µM; in the data set on PC-3 it was 88 µM. For the same compound, the TGI with NCI-H460 was over 100 µM; in data set [3] it was over 100 µM; in the data set with MCF7, over 100 µM; in the data set on K562, over 100 µM; in the data set on HT-29, 21.9 µM. Also, the GI50 was over 100 µM in [4]; over 100 µM in the data set with U-251; over 100 µM in the data set on 786-0; over 100 µM in data set [2]; 9.5 µM with PC-3; over 100 µM in the data set with NCI-H460. For the same compound, the GI50 in data set [3] is over 100 µM; in the data set with MCF7, over 100 µM; in the data set on K562 it was 45.6 µM; in the data set on HT-29, 0.6 µM.

Regarding `COc1ccc(/C(C)=N/NC(=S)NC(C)(C)[C@H]2CC=C(C)CC2)cc1`, the GI50 at 48 h in data set [1] was over 100 µM. The TGI (in the data set on Vero; in data set [4]; in the data set with U-251; in the data set on 786-0; in data set [2]; with PC-3) was over 100 µM in each case. In addition, the TGI (in the data set with NCI-H460; in [3]; in the data set on MCF7; with K562; in the data set on HT-29) was over 100 µM each time. Also, the concentration for 50% growth inhibition (GI50) in data set [4] is 95.3 µM; in the data set with U-251, 43.4 µM; in the data set on 786-0, over 100 µM; in data set [2], 74.9 µM; in the data set on PC-3, 83.6 µM; with NCI-H460 it was 90.6 µM. Besides, the GI50 is over 100 µM in [3], 5 µM in the data set with MCF7, 54 µM in the data set on K562 and 18.7 µM with HT-29.

As to `C=C(C)[C@H]1CC=C(C)CC1` [D-LIMONENE], the GI50 at 48 h in [1] is over 100 µM. The TGI (in the data set on Vero; in the data set with U-251; in the data set with 786-0; in data set [2]; in the data set on PC-3; in the data set on NCI-H460) was over 100 µM in each case. The TGI (in data set [3]; in the data set on MCF7; in the data set on K562; in the data set on HT-29) was over 100 µM throughout. Further, the GI50 (with U-251; with 786-0; in data set [2]; in the data set on PC-3; with NCI-H460; in data set [3]) was over 100 µM in each case. Further, the figures for the 50% growth inhibitory concentration (GI50) in the data set on MCF7, in the data set with K562 and in the data set with HT-29 were over 100 µM, 23.9 µM and over 100 µM, respectively.

In [1], `CC1=CC[C@H](C(C)(C)N=C=S)CC1` had a concentration for 50% growth inhibition (GI50) at 48 h of over 100 µM. The TGI (in the data set on Vero; in the data set on U-251; in the data set with 786-0; in data set [2]; with PC-3; in the data set with NCI-H460) was over 100 µM in each case. The TGI (in [3]; with MCF7; in the data set with K562; in the data set with HT-29) was over 100 µM in each case. Also, the GI50 was 29.1 µM in the data set on U-251; over 100 µM in the data set on 786-0; over 100 µM in data set [2]; over 100 µM with PC-3; over 100 µM with NCI-H460; over 100 µM in data set [3]. Further, the concentration for 50% growth inhibition (GI50) in the data set with MCF7 was 57.6 µM; in the data set on K562, 4 µM; in the data set on HT-29 it was over 100 µM.
